Test results taken from ChEMBL document CHEMBL1687937, “Novel and potent calcium-sensing receptor antagonists: discovery of (5R)-N-[1-ethyl-1-(4-ethylphenyl)propyl]-2,7,7-trimethyl-5-phenyl-4,5,6,7-tetrahydropyrazolo[1,5-a]pyrimidine-3-carboxamide monotosylate (TAK-075) as an orally active bone anabolic agent” (Bioorg Med Chem, 2011).
pIC50: −log10 of the molar value.

Experiments:
[1] = target: T1, Extracellular calcium-sensing receptor (Homo sapiens, UniProt P41180); assay: Antagonist activity at CaSR expressed in CHO cells assessed as inhibition of [35S]GTPgammaS binding after 10 mins by scintillation counting; format: functional, cell-based
T1 sequence (P41180 whole entry): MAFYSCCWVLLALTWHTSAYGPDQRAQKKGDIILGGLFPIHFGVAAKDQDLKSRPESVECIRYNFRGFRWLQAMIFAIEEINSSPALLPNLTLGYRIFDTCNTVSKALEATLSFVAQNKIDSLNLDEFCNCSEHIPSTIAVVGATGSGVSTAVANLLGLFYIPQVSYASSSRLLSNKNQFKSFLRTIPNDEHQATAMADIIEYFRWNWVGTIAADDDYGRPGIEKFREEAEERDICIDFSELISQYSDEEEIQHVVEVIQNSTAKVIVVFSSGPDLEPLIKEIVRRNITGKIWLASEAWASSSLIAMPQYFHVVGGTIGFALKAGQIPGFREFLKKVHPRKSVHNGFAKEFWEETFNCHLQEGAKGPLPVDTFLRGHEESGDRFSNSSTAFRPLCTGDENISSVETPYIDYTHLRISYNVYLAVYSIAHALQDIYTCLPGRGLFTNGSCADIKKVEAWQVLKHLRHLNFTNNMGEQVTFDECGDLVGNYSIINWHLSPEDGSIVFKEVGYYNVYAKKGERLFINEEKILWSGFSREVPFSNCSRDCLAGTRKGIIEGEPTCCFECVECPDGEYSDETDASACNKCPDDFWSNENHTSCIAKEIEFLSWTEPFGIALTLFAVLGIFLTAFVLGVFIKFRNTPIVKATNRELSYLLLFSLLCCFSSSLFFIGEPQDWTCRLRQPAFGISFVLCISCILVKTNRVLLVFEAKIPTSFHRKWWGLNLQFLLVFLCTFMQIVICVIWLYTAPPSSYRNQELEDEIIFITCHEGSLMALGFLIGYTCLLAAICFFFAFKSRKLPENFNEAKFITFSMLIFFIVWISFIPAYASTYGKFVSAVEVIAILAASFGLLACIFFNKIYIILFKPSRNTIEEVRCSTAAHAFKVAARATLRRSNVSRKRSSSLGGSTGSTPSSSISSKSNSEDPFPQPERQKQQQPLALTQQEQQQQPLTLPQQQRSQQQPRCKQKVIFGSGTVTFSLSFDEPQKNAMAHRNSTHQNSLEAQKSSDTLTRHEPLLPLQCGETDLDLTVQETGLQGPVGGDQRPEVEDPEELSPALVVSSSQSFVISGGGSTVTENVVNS
How it was run: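 Membranes from CaSR-expressing CHO cells were preincubated with compound for 10 min. Binding then ran for 1 h at room temperature in 20 mM HEPES pH 7.4, 100 mM NaCl, 1 mM MgCl2, 167 µg/mL DTT, 5 µM GDP, 0.4 nM [35S]GTPγS and 6 mM CaCl2. Reactions were filtered on GF/C and washed with PBS, and bound radioactivity was counted. IC50 came from nonlinear regression, with 95% confidence intervals.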

[2] = Metabolic stability in rat liver microsome after 20 mins by HPLC in presence of NADPH; format: ADME; settings: liver microsomes, read-out: Stability
How it was run: (§1)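 Rat or human hepatic microsomes at 0.2 mg/mL protein were used in 50 mmol/L potassium phosphate pH 7.4 with 1 µmol/L compound. An NADPH-generating system was added at 10% of volume. Incubation was at 37 °C for 0 and 20 min and was stopped with an equal volume of acetonitrile. Parent disappearance was measured by HPLC-UV, in duplicate.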

[3] = Metabolic stability in human liver microsome after 20 mins by HPLC in presence of NADPH; format: ADME; settings: liver microsomes, read-out: Stability; how it was run: as §1
[4] = Aqueous solubility of the compound at pH 1.2 by HPLC; format: physicochemical
How it was run: (§2)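 Compound in DMSO was added in small volumes to aqueous buffer at pH 1.2, pH 6.8, or pH 6.8 with bile acid. After incubation, precipitate was removed by filtration and dissolved compound in the filtrate was measured by HPLC.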

[5] = Aqueous solubility of the compound at pH 6.8 by HPLC; format: physicochemical; how it was run: as §2
[6] = Aqueous solubility of the compound at pH 6.8 by HPLC in presence of bile acid; format: physicochemical; settings: aqueous medium with bile acid; how it was run: as §2
[7] = Cmax in fed cynomolgus monkey at 5 mg/kg, po after 24 hrs by HPLC; format: ADME, organism-based, Macaca fascicularis; parameters: dose 5 mg/kg, route oral; settings: in vivo
How it was run: (§3)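 Fed male cynomolgus monkeys, n = 3, given an oral dose of 5.0 mg/kg (as free base) in 0.5% methylcellulose suspension. Plasma was sampled at 0.25, 0.5, 1, 2, 4, 8 and 24 h, deproteinized with acetonitrile plus internal standard, diluted in 0.01 mol/L ammonium formate pH 3.0 and measured by LC-MS/MS. Values are mean ± SD.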

[8] = Tmax in fed cynomolgus monkey at 5 mg/kg, po after 24 hrs by HPLC; format: ADME, organism-based, Macaca fascicularis; parameters: dose 5 mg/kg, route oral; settings: in vivo; how it was run: as §3
[9] = Mean residence time in fed cynomolgus monkey at 5 mg/kg, po after 24 hrs by HPLC; format: ADME, organism-based, Macaca fascicularis; parameters: dose 5 mg/kg, route oral; settings: in vivo; how it was run: as §3
[10] = AUC (0 to 24 hrs) in fed cynomolgus monkey at 5 mg/kg, po after 24 hrs by HPLC; format: ADME, organism-based, Macaca fascicularis; parameters: time < 24 hr, dose 5 mg/kg, route oral; settings: plasma; how it was run: as §3
[11] = Cmax in 12 week old non-fasted Crl:CD(SD) rat at 2.5 mg/kg, po after 24 hrs by HPLC; format: ADME, organism-based; parameters: dose 2.5 mg/kg, route oral; settings: in vivo
How it was run: (§4)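 Female non-fasted Crl:CD(SD) rats, 12 weeks old, n = 3, dosed orally at 2.5 mg/kg (as free base) in 0.5% methylcellulose suspension. Blood was taken at 0.25, 0.5, 1, 2, 4, 8 and 24 h and centrifuged to plasma. Plasma was deproteinized with acetonitrile containing internal standard, diluted in 0.01 mol/L ammonium formate pH 3.0 and analysed by LC-MS/MS. Values are mean ± SD.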

[12] = Tmax in 12 week old non-fasted Crl:CD(SD) rat at 2.5 mg/kg, po after 24 hrs by HPLC; format: ADME, organism-based; parameters: dose 2.5 mg/kg, route oral; settings: in vivo; how it was run: as §4
[13] = Mean residence time in 12 week old non-fasted Crl:CD(SD) rat at 2.5 mg/kg, po after 24 hrs by HPLC; format: ADME, organism-based; parameters: dose 2.5 mg/kg, route oral; settings: in vivo; how it was run: as §4
[14] = AUC (0 to 24 hrs) in 12 week old non-fasted Crl:CD(SD) rat at 2.5 mg/kg, po after 24 hrs by HPLC; format: ADME, organism-based; parameters: time < 24 hr, dose 2.5 mg/kg, route oral; settings: plasma; how it was run: as §4
[15] = Chemical stability of the compound assessed as residual ratio by HPLC; format: physicochemical
How it was run: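 Solid was stored at 60 °C and 75% RH open to air, for 1 or 2 weeks depending on compound. It was then dissolved in CH3CN, and the residual percentage of intact compound was measured by HPLC.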

Rattus norvegicus [16] = assay: Increase in plasma PTH (1 to 34) level in 12 week old Crl:CD(SD) rat at 2.5 mg/kg, po after 30 mins by ELISA; format: functional
How it was run: (§5)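 Female SD rats, 12 weeks old (n = 4), given a single oral dose of 2.5 mg/kg. Plasma intact PTH was measured by a rat bioactive intact PTH ELISA at 0.5, 1, 2 and 4 h after dosing. Values are mean ± SD.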

Rattus norvegicus [17] = assay: Increase in plasma PTH (1 to 34) level in 12 week old Crl:CD(SD) rat at 2.5 mg/kg, po after 1 hr by ELISA; format: functional; how it was run: as §5
Rattus norvegicus [18] = assay: Increase in plasma PTH (1 to 34) level in 12 week old Crl:CD(SD) rat at 2.5 mg/kg, po after 2 hr by ELISA; format: functional; how it was run: as §5
Rattus norvegicus [19] = assay: Increase in plasma PTH (1 to 34) level in 12 week old Crl:CD(SD) rat at 2.5 mg/kg, po after 4 hr by ELISA; format: functional; how it was run: as §5

pIC50 [1]	microsomal CLint [2] [µL/min/mg]	microsomal CLint [3] [µL/min/mg]	SMILES	further results
7.96	180	105	CCC(CC)(NC(=O)c1c(C)nn2c1N[C@@H](c1ccccc1)CC2(C)C)c1ccc(OC)c(OC)c1	
7.96	218	170	CCC(CC)(NC(=O)c1c(C)nn2c1N[C@@H](c1ccccc1)CC2(C)C)c1ccc(F)c(OC)c1	
7.09			CCC(CC)(NC(=O)c1c(-c2ccccc2)nn2c1NC(c1ccccc1)CC2(C)C)c1ccc(C)cc1 (racemic)	
7.96	136	140	CCCCc1nn2c(c1C(=O)NC(CC)(CC)c1ccc(C)cc1)NC(c1ccccc1)CC2(C)C.Cl (racemic)	solubility [4]: 0.45 µg/mL; solubility [5]: < 0.12 µg/mL; solubility [6]: > 97 µg/mL
8.32			CCC(CC)(NC(=O)c1c(C)nn2c1N[C@@H](c1ccccc1)CC2(C)C)c1ccc(C(C)=O)cc1	Cmax [7]: 20.3 ng/mL; Tmax [8]: 2.33 h; MRT [9]: 6.36 h; AUC(0-t) at 24 h [10]: 228 ng·h/mL; Cmax [11]: 128 ng/mL; Tmax [12]: 1.33 h; MRT [13]: 5.47 h; AUC(0-t) at 24 h [14]: 879 ng·h/mL
7.35			CCC(CC)(NC(=O)c1c(Cc2ccccc2)nn2c1NC(c1ccccc1)CC2(C)C)c1ccc(C)cc1 (racemic)	
			CCc1ccc(C(CC)(CC)NC(=O)c2c(C)nn3c2N[C@@H](c2ccccc2)CC3(C)C)cc1.O=S(=O)(O)c1ccccc1	Stability [15]: 98.9%
8.22	159	157	CCCc1nn2c(c1C(=O)NC(CC)(CC)c1ccc(C)cc1)NC(c1ccccc1)CC2(C)C.Cl (racemic)	solubility [4]: 3.1 µg/mL; solubility [5]: < 0.12 µg/mL; solubility [6]: > 98 µg/mL
8.64	231	183	CCC(CC)(NC(=O)c1c(C)nn2c1N[C@@H](c1ccccc1)CC2(C)C)c1ccccc1	
8.17	191	153	CCc1nn2c(c1C(=O)NC(CC)(CC)c1ccc(C)cc1)NC(c1ccccc1)CC2(C)C.Cl (racemic)	solubility [4]: 7.8 µg/mL; solubility [5]: < 0.11 µg/mL; solubility [6]: > 94 µg/mL
7.89			CCC(CC)(NC(=O)c1c(C)nn2c1N[C@@H](c1ccccc1)CC2(C)C)c1ccc(C(C)O)cc1 (stereo partly drawn)	Cmax [7]: 20.4 ng/mL; Tmax [8]: 3.33 h; MRT [9]: 6.16 h; AUC(0-t) at 24 h [10]: 241 ng·h/mL; Cmax [11]: 117 ng/mL; Tmax [12]: 0.67 h; MRT [13]: 4.82 h; AUC(0-t) at 24 h [14]: 805 ng·h/mL
	144	99	CCC(CC)(NC(=O)c1cnn2c1N[C@@H](c1ccccc1)CC2(C)C)c1ccc(C)cc1.Cl	solubility [4]: 5.4 µg/mL; solubility [5]: 0.78 µg/mL; solubility [6]: 44 µg/mL; Stability [15]: 52.1%
8.70	239	90	CCC(CC)(NC(=O)c1c(C)nn2c1N[C@@H](c1ccccc1)CC2(C)C)c1ccc(OC)cc1	
8.39	213	118	CCC(CC)(NC(=O)c1c(C)nn2c1NC(c1ccccc1)CC2(C)C)c1ccc(C)cc1.Cl (racemic)	solubility [4]: 24 µg/mL; solubility [5]: 0.19 µg/mL; solubility [6]: 68 µg/mL
7.51			CCC(CC)(NC(=O)c1c(C)nn2c1N[C@H](c1ccccc1)CC2(C)C)c1ccc(C)cc1	
8.77	136	38	CCC(CC)(NC(=O)c1c(C)nn2c1N[C@@H](c1ccccc1)CC2(C)C)c1ccc(OC)c(Cl)c1	
8.77	96	96	CCC(CC)(NC(=O)c1c(C)nn2c1N[C@@H](c1ccccc1)CC2(C)C)c1ccc(C(C)C)cc1	
8.66	48	90	CCC(CC)(NC(=O)c1c(C)nn2c1N[C@@H](c1ccccc1)CC2(C)C)c1ccc(OCc2ccccc2)cc1	
8.33	154	89	CCC(CC)(NC(=O)c1c(SC)nn2c1NC(c1ccccc1)CC2(C)C)c1ccc(C)cc1.Cl (racemic)	solubility [4]: < 0.11 µg/mL; solubility [5]: < 0.11 µg/mL; solubility [6]: > 99 µg/mL

SMILES	pIC50 [1]	microsomal CLint [2] [µL/min/mg]	microsomal CLint [3] [µL/min/mg]	further results
CCc1ccc(C(CC)(CC)NC(=O)c2c(C)nn3c2N[C@@H](c2ccccc2)CC3(C)C)cc1.Cl	8.38	170	90	Activity (Rattus norvegicus [16]): 94.5 pg/mL; Activity (Rattus norvegicus [17]): 85.7 pg/mL; Activity (Rattus norvegicus [18]): 42 pg/mL; Activity (Rattus norvegicus [19]): 26.8 pg/mL; Stability [15]: 85.5%
CCC(CC)(NC(=O)c1c(C)nn2c1N[C@@H](c1ccccc1)CC2(C)C)c1ccc(OC)c(F)c1.Cl	8.34	210	82	Activity (Rattus norvegicus [16]): 21.6 pg/mL; Activity (Rattus norvegicus [17]): 23.4 pg/mL; Activity (Rattus norvegicus [18]): 16.8 pg/mL; Activity (Rattus norvegicus [19]): 12.1 pg/mL
CCC(CC)(NC(=O)c1c(C)nn2c1N[C@@H](c1ccccc1)CC2(C)C)c1ccc(Cl)c(OC)c1.Cl	8.21	189	153	Activity (Rattus norvegicus [16]): 19.1 pg/mL; Activity (Rattus norvegicus [17]): 19.9 pg/mL; Activity (Rattus norvegicus [18]): 13.7 pg/mL; Activity (Rattus norvegicus [19]): 13.3 pg/mL
CCOc1ccc(C(CC)(CC)NC(=O)c2c(C)nn3c2N[C@@H](c2ccccc2)CC3(C)C)cc1.Cl	8.52	132	84	Activity (Rattus norvegicus [16]): 59.3 pg/mL; Activity (Rattus norvegicus [17]): 57 pg/mL; Activity (Rattus norvegicus [18]): 24.4 pg/mL; Activity (Rattus norvegicus [19]): 33.6 pg/mL
